According to ChEMBL document CHEMBL1155224, “Discovery of new inhibitors of resistant Streptococcus pneumoniae penicillin binding protein (PBP) 2x by structure-based virtual screening” (J Med Chem, 2009):
Residue numbers refer to the chain shown, from its start. pIC50: −log10 of the molar value. In brackets after ≈: the same amount, converted by molar mass. Activity calls are given as the source filed them. The rule behind the calls is not given here.

How the values were obtained:
[1] = target: T1, Penicillin-binding protein 2X (Streptococcus pneumoniae R6) (UniProt P59676); assay: (§1) Inhibition of penicillin-sensitive Streptococcus pneumoniae R6 PBP2X preincubated for 1 hr before addition of substrate (R)-[2-(benzoylamino)propionylsulfanyl]acetic acid
T1 sequence (whole entry): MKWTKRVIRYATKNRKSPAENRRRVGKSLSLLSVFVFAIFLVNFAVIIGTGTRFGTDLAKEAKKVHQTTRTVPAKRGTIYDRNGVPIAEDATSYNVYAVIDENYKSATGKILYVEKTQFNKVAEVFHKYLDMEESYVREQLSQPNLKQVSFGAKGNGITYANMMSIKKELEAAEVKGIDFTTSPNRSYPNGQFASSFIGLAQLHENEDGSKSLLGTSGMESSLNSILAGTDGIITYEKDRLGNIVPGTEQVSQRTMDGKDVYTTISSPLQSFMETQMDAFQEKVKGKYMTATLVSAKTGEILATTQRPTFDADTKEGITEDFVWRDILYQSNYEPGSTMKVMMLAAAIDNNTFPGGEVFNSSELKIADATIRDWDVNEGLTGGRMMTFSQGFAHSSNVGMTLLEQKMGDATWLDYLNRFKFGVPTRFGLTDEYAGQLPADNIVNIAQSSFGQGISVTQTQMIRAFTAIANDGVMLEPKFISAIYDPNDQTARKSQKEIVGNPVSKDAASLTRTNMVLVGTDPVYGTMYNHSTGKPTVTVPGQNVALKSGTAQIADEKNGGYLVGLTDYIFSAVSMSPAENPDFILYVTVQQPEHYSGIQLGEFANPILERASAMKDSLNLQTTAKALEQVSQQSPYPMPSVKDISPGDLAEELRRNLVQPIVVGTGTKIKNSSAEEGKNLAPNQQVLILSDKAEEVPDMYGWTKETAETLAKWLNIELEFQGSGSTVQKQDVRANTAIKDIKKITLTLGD
In short: (§2)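 Compounds taken from 100 mM DMF stocks (1% DMF final) and preincubated with 0.09 μM R6-PBP2x in 10 mM sodium phosphate pH 7.0 with 0.01 mg/mL BSA, 60 min, 25 °C. Spontaneous hydrolysis without enzyme measured. Triplicates. IC50 fitted from residual activity versus decreasing inhibitor concentration, with 0.01% Triton X-100.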

Streptococcus pneumoniae [2] = assay: Antibacterial activity against penicillin-resistant Streptococcus pneumoniae 5259; type: functional
Streptococcus pneumoniae [3] = assay: Antibacterial activity against penicillin-resistant Streptococcus pneumoniae SP328; type: functional
[4] = target: T2, Penicillin-binding protein 2x (Streptococcus pneumoniae serotype 4 (strain ATCC BAA-334 / TIGR4)) (UniProt P14677); assay: (§3) Inhibition of penicillin-resistant Streptococcus pneumoniae 5204 PBP2X preincubated for 4 hrs before addition of substrate (R)-[2-(benzoylamino)propionylsulfanyl]acetic acid
T2 sequence (whole entry): T1 sequence (whole entry) with M385T
In short: (§4)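 0.6 μM 5204-PBP2x preincubated 4 h at 25 °C with inhibitor in 10 mM sodium phosphate pH 7.0, 70 mM D-alanine, 0.01 mg/mL BSA, 1% DMF, 0.01% Triton X-100. Assays were run in triplicate, and IC50 was fitted from residual activity versus decreasing inhibitor concentrations.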

[5] = target: T3, Penicillin-binding protein 2X (Streptococcus pneumoniae R6, UniProt P59676); assay: as §1; in short: as §2
T3 sequence (P59676 whole entry): T1 sequence (whole entry)

[6] = target: T2, Penicillin-binding protein 2x (Streptococcus pneumoniae serotype 4 (strain ATCC BAA-334 / TIGR4)); assay: Inhibition of penicillin-resistant Streptococcus pneumoniae 5204 PBP2X; in short: as §4
[7] = target: T2, Penicillin-binding protein 2x (Streptococcus pneumoniae serotype 4 (strain ATCC BAA-334 / TIGR4)); assay: Inhibition of penicillin-resistant Streptococcus pneumoniae 5204 PBP2X assessed as residual activity at 100 uM preincubated for 1 hr before addition of substrate (R)-[2-(benzoylamino)propionylsulfanyl]acetic acid
[8] = Inhibition of Streptococcus pneumoniae PBP1B after 60 mins by SDS-PAGE
In short: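 Test compounds incubated with 0.7 μM PBP1b in 10 mM sodium phosphate pH 7.0 for 60 min at 30 °C. Remaining active enzyme counter-labeled with 10 μM fluorescein-labeled ampicillin for 20 min. Reaction stopped, proteins separated by SDS-PAGE and read by fluorescence imaging with background subtracted.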

[9] = target: Penicillin-binding protein 2x (Streptococcus pneumoniae serotype 4 (strain ATCC BAA-334 / TIGR4), UniProt P14677); assay: as §3; in short: as §4
Chain of Penicillin-binding protein 2x (P14677 whole entry, looked up): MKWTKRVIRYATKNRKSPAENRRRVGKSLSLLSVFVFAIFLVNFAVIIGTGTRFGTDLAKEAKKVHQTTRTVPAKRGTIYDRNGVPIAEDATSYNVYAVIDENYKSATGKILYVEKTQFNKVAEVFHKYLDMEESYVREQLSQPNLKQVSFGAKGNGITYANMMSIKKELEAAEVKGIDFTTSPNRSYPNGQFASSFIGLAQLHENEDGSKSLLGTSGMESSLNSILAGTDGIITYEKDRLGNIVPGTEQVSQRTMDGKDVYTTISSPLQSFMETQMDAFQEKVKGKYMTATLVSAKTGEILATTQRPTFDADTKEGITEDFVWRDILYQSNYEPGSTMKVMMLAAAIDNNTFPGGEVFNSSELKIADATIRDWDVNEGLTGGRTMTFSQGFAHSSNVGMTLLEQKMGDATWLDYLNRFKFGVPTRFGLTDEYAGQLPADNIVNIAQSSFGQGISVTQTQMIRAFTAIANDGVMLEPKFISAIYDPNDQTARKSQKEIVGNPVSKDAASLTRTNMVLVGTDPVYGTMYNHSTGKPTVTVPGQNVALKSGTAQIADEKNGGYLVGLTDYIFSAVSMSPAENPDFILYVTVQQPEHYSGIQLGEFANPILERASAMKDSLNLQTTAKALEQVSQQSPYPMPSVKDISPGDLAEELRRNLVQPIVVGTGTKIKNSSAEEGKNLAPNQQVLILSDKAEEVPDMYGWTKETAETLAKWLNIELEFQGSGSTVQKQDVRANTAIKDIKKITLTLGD

[10] = target: T2, Penicillin-binding protein 2x (Streptococcus pneumoniae serotype 4 (strain ATCC BAA-334 / TIGR4)); assay: Inhibition of penicillin-resistant Streptococcus pneumoniae 5204 PBP2X assessed as residual activity at 200 uM preincubated for 1 hr before addition of substrate (R)-[2-(benzoylamino)propionylsulfanyl]acetic acid

Compound | Activity [1] | MIC (Streptococcus pneumoniae [2]) [µg/mL] | MIC (Streptococcus pneumoniae [3]) [µg/mL] | Activity [4] | pIC50 [5] | Activity [6] | Activity [7] [%] | pIC50 ([8]; read-out: IC50) | pIC50 [9] | Activity [10] [%] | IC50 [8]
CC1(C)S[C@@H]2[C@H](NC(=O)Cc3ccccc3)C(=O)N2[C@H]1C(=O)O [PENICILLIN G] | Active | 0.19 (≈ 0.568 µM) | 4 (≈ 12 µM) | Active |  |  |  |  |  |  | 
O=C(Nc1cccc(C(F)(F)F)c1)Nc1c(Oc2ccc(Cl)c(Cl)c2)ccc(Cl)c1S(=O)(=O)O |  |  |  |  | 3.59 | Active | 50 | 4.06 | 4.14 |  | 
Cc1ccc(Nc2nnc(CSc3ccc(Cl)cc3)s2)c(S(=O)(=O)O)c1 |  |  |  |  | < 3.00 | Active |  |  | 3.66 | 54 | Not Active
